According to ChEMBL document CHEMBL1123944, “Tertiary 3- and 4-haloalkylamine analogues of oxotremorine as prodrugs of potent muscarinic agonists” (J Med Chem, 1988):

Experiments:
[1] = First order rate constant for cyclization of the compound; assay type: ADME
Procedure, shortened: (§1)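 Haloalkylamine (1.5–2 mM) in 50 mM sodium phosphate buffer, pH 7.4, at 37 °C. Released halide measured by argentometric titration. Data fitted by nonlinear regression to θ = 1 − e^(−k1·t), giving the apparent first-order constant k1. Means ± SE of three determinations.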

[2] = Half life was measured; assay type: ADME; procedure, shortened: as §1
[3] = species: Cavia porcellus; assay: Muscarinic activity in isolated guinea pig ileum; assay type: functional
Procedure, shortened: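 Guinea pig ileum in Tyrode solution (pH 7.4, 37 °C) containing 0.3 mM hexamethonium. Isotonic contractions recorded at 1 g tension. Cumulative concentration-response curves used stepwise 2.15-fold increments, with oxotremorine as reference. Parent compounds were dissolved in ice-cold water. Cyclized forms were pre-incubated in 50 mM phosphate buffer pH 7.4 at 37 °C for 30 h, 2 h or 1 min depending on the compound. EC50 given as mean ± SE over n preparations.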

[4] = species: Mus musculus; assay: Analgesic activity was measured by tail flick assay; assay type: functional
Procedure, shortened: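 Male Swiss-Webster mice (24–30 g); drug in ice-cold saline (kept on ice ≤1 h), given ip after control reaction times were taken. Tail-flick reaction times recorded 10 min post-dose; responders were animals whose reaction time was at least twice control. Dose estimated by the up-and-down method.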

[5] = system: Mus musculus; assay: Muscarinic activity tested by measuring salivation in mice after ip administration; assay type: functional
Procedure, shortened: (§2)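 Male Swiss-Webster mice (24–30 g); compounds in ice-cold saline, used within 1 h, given ip or iv via tail vein. Salivation was scored by touching the mouth to absorbent paper at intervals over the first 10 min. Threshold dose estimated by the up-and-down method; mean ± SE.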

[6] = system: Mus musculus; assay: Muscarinic activity tested by measuring salivation in mice after iv administration; assay type: functional; procedure, shortened: as §2
[7] = system: Mus musculus; assay: Muscarinic activity tested by measuring tremor in mice after iv administration; assay type: functional
Procedure, shortened: (§3)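 Male Swiss-Webster mice (24–30 g) dosed ip or iv via tail vein with compound in ice-cold saline (held on ice ≤1 h). Intermittent spontaneous (grade 2) tremor judged visually. Threshold dose estimated by the up-and-down method; mean ± SE.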

[8] = Toxicity was measured after iv administration; assay type: organism-based; details: mouse, in vivo
Procedure, shortened: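 Male Swiss-Webster mice (24–30 g) dosed iv with compound in ice-cold saline. LD50 estimated by the up-and-down method, with mortality counted at 1 h; mean ± SE.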

[9] = (§4) The equipotent molar ratio relative to oxotremorine (EPMR); assay type: functional
Procedure, shortened: (§5)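 Ileum EC50 taken as a ratio to the oxotremorine EC50 in guinea pig ileum contracting in Tyrode (pH 7.4, 37 °C, 0.3 mM hexamethonium). Curves were cumulative with 2.15-fold steps. Compounds were tested as parents in ice-cold water or after pre-cyclization in pH 7.4 phosphate buffer at 37 °C. Mean ± SE.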

[10] = system: Mus musculus; assay: Muscarinic activity tested by measuring tremor in mice after ip administration; assay type: functional; procedure, shortened: as §3
[11] = as §4; assay type: ADME; procedure, shortened: as §5

Row | Compound | K1 [1] | half-life [2] | EC50 [3] | ED50 [4] | ED50 [5] | ED50 [6] | ED50 [7] | LD50 [8] | Ratio [9] | ED50 [10] | Ratio [11]
1 | CN(CC#CCN1CCCC1=O)CCCCCl | > 2 min⁻¹ | < 0.4 min | 538 nM | 10.3 µmol/kg | 4.2 µmol/kg | 1.1 µmol/kg | 3.6 µmol/kg | 8 µmol/kg | 10.2 | – | –
2 | CN(CC#CCN1CCCC1=O)CCCI | 0.0491 min⁻¹ | 14.1 min | 136 nM | 7.7 µmol/kg | 10.4 µmol/kg | 4.5 µmol/kg | 8.9 µmol/kg | > 125 µmol/kg | 2.95 | 29.7 µmol/kg | –
3 | CN(CC#CCN1CCCC1=O)CCCl | 0.019 min⁻¹ | 36.5 min | – | – | – | – | – | – | – | – | –
4 | C[N+](C)(C)CCOC(N)=O.[Cl-] [CARBACHOL] | – | – | 120 nM | – | – | – | – | – | – | – | 2.6
5 | CN(CC#CCN1CCCC1=O)CCCCl | 0.0016 min⁻¹ | 436 min | 120 nM | 33.3 µmol/kg | 29.3 µmol/kg | 22.4 µmol/kg | – | 245 µmol/kg | – | – | 2.78
6 | CC1CCC(=O)N1CC#CCN(C)CCCBr (stereo not given) | 0.0555 min⁻¹ | 12.5 min | 1140 nM | 111 µmol/kg | 80.8 µmol/kg | 38 µmol/kg | – | > 250 µmol/kg | 23.7 | – | –
7 | CN(CC#CCN1CCCC1=O)CCBr | 0.85 min⁻¹ | 0.8 min | – | – | – | – | – | – | – | – | –
8 | CN(CC#CCN1CCCC1=O)CCCBr | 0.061 min⁻¹ | 11.4 min | 114 nM | 3.2 µmol/kg | 6 µmol/kg | 2.9 µmol/kg | 6.3 µmol/kg | 46.7 µmol/kg | 2.49 | 15.6 µmol/kg | –
9 | C[N+]1(CC#CCN2CCCC2=O)CCCC1 | – | – | 401 nM | – | – | – | – | – | – | – | 8.31
10 | O=C1CCCN1CC#CCN1CCCC1 [OXOTREMORINE] | – | – | 44 nM | 0.1 µmol/kg | 0.29 µmol/kg | 0.19 µmol/kg | 0.44 µmol/kg | – | – | 0.59 µmol/kg | 1
